Results gathered from unrelated publications.
Target: Calcium/calmodulin-dependent protein kinase type 1 (CAMK1, Homo sapiens, UniProt Q14012)

CCN(CC)CCNC(=O)c1c(C)[nH]c(/C=C2\C(=O)Nc3ccc(F)cc32)c1C
inhibition (enzyme activity; inhibitor; 10 µM): 87%

CS(=O)(=O)N1CCCC(NC(=O)[C@H](CCC2CCCCC2)NC(=O)c2ccc(CNc3ncnc4c3nnn4-c3ccccc3)cc2)C1 (some centres unmarked)
remaining binding (cell-free assay; competition with immobilised ligand; 0.1 µM): 96%

Cc1ccc(NC(=O)c2ccc(C)c(C(F)(F)F)c2)cc1C#Cc1nn(C2CCC(O)CC2)c2ncnc(N)c12 (centres unmarked)
remaining signal (cell-free assay; 10 µM): 62%

Cc1ccc(C(=O)Nc2ccc(CN3CCN(C)CC3)c(C(F)(F)F)c2)cc1C#Cc1cnc2cccnn12
remaining activity (enzyme activity; 23.5 nM): 74%

CCCCNc1ncc2c(-c3ccc(F)cc3)nn(C[C@H]3CC[C@H](N)CC3)c2n1
inhibition (target engagement in cells; inhibitor; chemoproteomics; 20 mM): 2.2%

CN(C)C(=O)Cn1cc(-c2nc([C@@](C)(c3ccc(-c4cnc(N)nc4)cc3)C3CC3)no2)cn1
remaining binding (cell-free assay; competition with immobilised ligand; 1 µM): 100%

N#CCCc1ccc2c(c1)-c1[nH]c3ccc([N+](=O)[O-])cc3c1CC(=O)N2
remaining signal (cell-free assay; 0.5 µM): 96%

Nc1nc(NC2CCCCC2)sc1C(=O)c1ccccc1
remaining activity (enzyme activity; inhibitor; 10 µM): 86%

CNC(=O)c1cc(Oc2ccc(NC(=O)Nc3ccc(Cl)c(C(F)(F)F)c3)cc2)ccn1
inhibition (enzyme activity; inhibitor; 10 µM): 9%

CCCOc1ccc(OC)c(F)c1C(=O)c1ccc(C(=O)N[C@@H]2CNC[C@H]2NC(=O)c2ccc3[nH]ncc3c2)cc1
remaining activity (enzyme activity; inhibitor; 10 µM): 34%

O=C(Nc1cnn(-c2csc(C(=O)NC3COC3)c2)c1)Nc1c(F)cccc1Cl
remaining activity (enzyme activity; inhibitor; 5 µM): 98%

COc1cc(-c2cc(-c3ccc(N4CCNCC4)cc3)cnc2C)cc(OC)c1OC
inhibition (enzyme activity; inhibitor; 1 µM): 1%

Cc1cc(-n2nc(Cc3cc(F)cc(C(F)(F)F)c3)nc2C)ccc1C(N)=O
remaining binding (cell-free assay; competition with immobilised ligand; 1 µM): 90%

COc1cc(Nc2cnc(C#N)c(O[C@H](C)CN(C)C)n2)ncc1-c1cnn(C)c1
remaining activity (enzyme activity; inhibitor; radiometric; 10 µM): 95%

CS(=O)(=O)c1cc(C2(NC(=O)c3cncc4c3cnn4-c3ccc(F)cc3)CC2)ccn1
remaining binding (cell-free assay; competition with immobilised ligand; 1 µM): 65%

Oc1cccc(-c2nc(N3CCOCC3)c3oc4ncccc4c3n2)c1
remaining activity (enzyme activity; inhibitor; 10 µM): 99%

O=C(Nc1cccnn1)N1CC(C/C=C/c2cncc(Oc3ccc(C(F)(F)F)cn3)n2)C1
remaining binding (cell-free assay; competition with immobilised ligand; 1 µM): 100%

Oc1cccc(-c2nc(N3CCOCC3)c3oc4ncccc4c3n2)c1
remaining signal (cell-free assay; 0.5 µM): 101%

NS(=O)(=O)c1cc(NC(=O)Cc2ccccc2)ccc1Oc1cccc(Cl)c1
remaining binding (cell-free assay; competition with immobilised ligand; 1 µM): 90%

CCN(CC)c1ccc(C2=NNC(=O)CC2C)cc1[N+](=O)[O-] (centres unmarked)
remaining activity (enzyme activity; inhibitor; 10 µM): 89%
